# Source: PubChem BioAssay
# TRPC4 block = inhibitors of mouse TRPC4 channel, primary screen, Fluo4 calcium, HEK293 TRPC4beta/mu-opioid cells | DAMGO-evoked Fluo4 calcium flux; active compounds read low | B-score at 10 µM | 0.39% of 300,000 active | AID 2247, 2010;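 active = B-score over 3 SD under the library average, no early fluorescence shift, positive overall ratio signal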
#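 Material: HEK293 cells with stable TRPC4beta plus mu-opioid receptor expression / Probe or stimulus: DAMGO in two steps, submaximal then maximal / Compound: single concentration per test compound / Technique: kinetic Fluo4 fluorescence imaging of calcium influx / Read-out: per-well B score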
# TRPC4 PAM = positive allosteric modulators of TRPC4, primary screen, cell-based, mouse TRPC4beta, HEK293 mu-opioid, Fluo-4 calcium | AID 2227, 2009 | 0.42% of 310,000 active | Short transient receptor potential channel 4 (Mus musculus), Q9QUQ5 | B-score at 10 µM | DAMGO EC20, Fluo-4 Ca2+ flux; active compounds read high;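 active = B-score of calcium response area above 5 SD of library B-scores, with initial fluorescence ratio within 5 SD of library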
# TRPC4 agonist = activators of mouse TRPC4 channel, primary screen, Fluo4 calcium, HEK293 TRPC4beta/mu-opioid cells; AID 2237, 2010; B-score at 10 µM; Short transient receptor potential channel 4 (Mus musculus), Q9QUQ5; Fluo4 calcium fluorescence; active compounds read high; 0.49% of 310,000 active;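 active = B-score above 5 SD of library B-scores, and initial fluorescence ratio not above library mean plus 5 SD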;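 also: positive B-score marks a calcium rise read as TRPC4 activation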
#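 Material: HEK293 stable line with TRPC4beta plus mu-opioid receptor; technique: Fluo4 calcium-sensitive dye fluorescence, kinetic, 1 Hz baseline; timing: Fluo4 dye loading 45 min at room temperature, 110 s recording; controls: assay buffer as low control, maximal DAMGO as high control; read-out: integrated baseline-normalised fluorescence ratio, converted to per-well B score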
# TRPC6 activator = mouse TRPC6 channel activators, primary screen, cell-based, HEK293, membrane potential dye | Short transient receptor potential channel 6 (Mus musculus), Q61143 | HEK293-TRPC6 membrane potential dye fluorescence; active compounds read high | B-score at 10 µM | 0.13% of 310,000 active;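 active = B-score of the integrated fluorescence ratio above library mean plus 3 SD, and starting fluorescence ratio within library mean plus 5 SD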;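 also: higher score means more depolarization so channel activation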
# Target sequence (Q61143 whole entry, looked up): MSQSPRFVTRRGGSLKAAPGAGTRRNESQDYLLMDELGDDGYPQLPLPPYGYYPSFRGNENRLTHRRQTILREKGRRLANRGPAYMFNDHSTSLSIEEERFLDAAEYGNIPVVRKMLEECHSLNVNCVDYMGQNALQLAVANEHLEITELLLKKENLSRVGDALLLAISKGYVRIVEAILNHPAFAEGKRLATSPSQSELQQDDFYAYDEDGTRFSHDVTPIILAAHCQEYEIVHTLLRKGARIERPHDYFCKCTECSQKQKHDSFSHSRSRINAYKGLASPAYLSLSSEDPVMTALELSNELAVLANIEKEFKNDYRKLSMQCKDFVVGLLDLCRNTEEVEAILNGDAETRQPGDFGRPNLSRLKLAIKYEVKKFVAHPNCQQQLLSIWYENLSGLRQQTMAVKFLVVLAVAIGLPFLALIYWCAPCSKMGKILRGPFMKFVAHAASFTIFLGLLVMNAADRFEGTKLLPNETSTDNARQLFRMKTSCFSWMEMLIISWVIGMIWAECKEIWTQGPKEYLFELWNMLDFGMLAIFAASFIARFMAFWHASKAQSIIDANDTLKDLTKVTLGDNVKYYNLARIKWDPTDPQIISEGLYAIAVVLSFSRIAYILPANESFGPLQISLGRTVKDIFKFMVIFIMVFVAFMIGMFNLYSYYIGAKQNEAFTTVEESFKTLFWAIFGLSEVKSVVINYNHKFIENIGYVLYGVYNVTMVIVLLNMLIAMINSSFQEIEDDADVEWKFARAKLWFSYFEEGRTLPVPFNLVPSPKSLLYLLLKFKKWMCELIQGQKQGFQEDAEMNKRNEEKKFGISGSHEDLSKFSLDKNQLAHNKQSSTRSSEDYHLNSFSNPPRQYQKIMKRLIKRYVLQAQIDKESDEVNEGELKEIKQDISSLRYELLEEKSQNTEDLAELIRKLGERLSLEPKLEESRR
# TRPC6 inh = mouse TRPC6 channel inhibitors, primary screen, cell-based, HEK293, membrane potential dye. Short transient receptor potential channel 6 (Mus musculus), Q61143. 1.1% of 310,000 active. B-score at 10 µM. AID 2553, 2010. ACh-evoked depolarization; active compounds read low;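 active = B-score under library mean minus 3 SD, initial fluorescence not abnormally high, positive integrated signal ratio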;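 also: B-score derived from integrated fluorescence ratio over the kinetic read; more negative B-score means stronger inhibition of depolarization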
# A number is an active result; 0 = inactive. Only some compounds are listed: those with a hit (about 2.3% of all), similar ones and a draw of the others.
SMILES,TRPC4 block,TRPC4 PAM,TRPC4 agonist,TRPC6 activator,TRPC6 inh
CCc1cc(OCCOCCN(C)C)ccc1Cl,0,15,0,0,0
O=C1/C(=C/c2ccncc2)SC(=S)N1Cc1ccccc1,0,12,0,0,0
CCOc1cc(CN2CCCCC2)ccc1OC,0,0,0,0,0
Cc1ccc(C(C(=O)NC(C)(C)C)N(C(=O)CCC(=O)Nc2ccccn2)c2ccccc2F)cc1 (stereo not drawn),-8,0,0,0,0
COc1ccc(Nc2nc3c(C)cccc3cc2C#N)c(OC)c1,0,0,0,0,0
Cc1cccc(N2CC(O)(c3cccs3)[N+]3=C2CCCC3)c1 (stereo not drawn),0,0,0,0,0
Cc1cc(C)c(C)c(OCCCOc2cccc3cccnc23)c1,0,19,0,0,0
CCOC(=O)CCN,0,0,0,0,0
O=C(O)C1Cc2c([nH]c3ccccc23)C(c2ccc3c(c2)OCO3)N1 (stereo not drawn),0,0,0,0,0
Cc1ccc(CN2C(=O)CSc3ccc(C(=O)NCCN4CCOCC4)cc32)cc1,0,0,0,0,0
CCCCCCCCCn1c2c(c(=N)c3c1CCC3)CCCC2,0,0,0,0,0
COc1cc(OC)c(NS(=O)(=O)c2c(C)[nH]c(=O)[nH]c2=O)cc1Cl,0,0,0,0,0
COc1ccc2c(C)c(CCC(=O)NCCCN3CCCC3=O)c(=O)oc2c1C,-6,0,0,0,0
N#CCCN(C(=O)Nc1ccc(Cl)cc1)c1ccccc1,0,0,0,0,0
CCOC(=O)c1cc2c(=O)n3ccccc3nc2n(Cc2ccco2)c1=NC(=O)c1cccnc1,0,11,0,0,0
CC1=C(C(=O)OC(C)C)C(c2cn(-c3ccccc3)nc2-c2cccs2)NC(=O)N1 (stereo not drawn),0,13,0,0,0
O=S(=O)(Nc1nc2ccccc2nc1Nc1cccc(S(=O)(=O)N2CCCCC2)c1)c1ccccc1,0,0,0,0,0
CCOc1cc(/C=N/N=C/c2ccc(O)c(OCC)c2)ccc1O,0,0,0,0,0
Cc1cccn2c(=O)c(/C=N/O)c(N3CCCC3)nc12,-8,0,0,0,0
Cc1ccccc1N(C)C(=O)C1CCCN(c2ncnc3c2nc2n3CCCCC2)C1 (stereo not drawn),0,0,0,0,0
CCN(CC)CCNC(=O)c1cc2cc3ccc(OC)cc3nc2o1,0,0,0,0,0
COc1cccc(OCc2cc(C(=O)NCCN3CCCCC3CO)no2)c1 (stereo not drawn),0,0,0,0,0
Cc1[nH]c2ccc(C(=O)OCCN(C)C)cc2c1C,0,0,0,0,0
CN(CCC(=O)Nc1ccc2c(c1)OCO2)Cc1ccccc1,0,0,53,0,0
CCN(CC)S(=O)(=O)c1ccc(NC(=O)Cn2c(=O)oc3ccccc32)cc1,-6,0,0,0,0
SMILES,TRPC4 block,TRPC4 PAM,TRPC4 agonist,TRPC6 activator,TRPC6 inh
COc1ccc(C(CNC(=O)COc2ccccc2OC)N(C)C)cc1OC (stereo not drawn),0,0,137,0,0
C=CCSc1nsc(NC(=O)Nc2ccc(F)cc2)n1,0,11,0,0,0
CC(=O)Nc1ccc(CN2CCCC(CO)(Cc3ccccc3C)C2)cc1 (stereo not drawn),0,0,0,0,0
COc1ccc(Nc2ncnc3ccccc23)cc1,0,0,0,0,0
O=C(C(=O)N1CCCC1)c1c(-c2ccccc2)[nH]c2ccccc12,0,0,0,0,0
COc1cc(NC(=O)CSc2ncnc3sc4c(c23)CCC(C)C4)c(C(=O)O)cc1OC (stereo not drawn),-6,0,0,0,0
Cc1cc(Br)ccc1OCCCCNCCO,0,10,0,0,0
CN(C(=O)CSc1nc(-c2ccc(C(C)(C)C)cc2)c(C#N)c(=O)[nH]1)C1CCCCC1,-6,0,0,0,0
Cc1c(C)n(C)c2ccc(C(=O)N3CCN(c4ccccn4)CC3)cc12,0,0,0,0,0
Cc1ccc(C(=O)c2ccc(C)cc2)cc1,0,0,0,0,0
COc1ccc2c(c1)CC(C(=O)Nc1ccc(Cl)cc1)/C(=N/O)O2 (stereo not drawn),0,0,0,0,0
Cc1cc([N+](=O)[O-])nn1Cc1noc(C(=O)NCCc2ccccn2)n1,0,0,79,0,0
CC(=O)c1ccc(N2CCN(C(=O)/C=C/c3ccc(S(=O)(=O)N4CCOCC4)cc3)CC2)cc1,0,0,0,0,0
S=C(NCCc1ccccn1)NC1CCCCC1,0,0,97,0,0
C=CCNc1ncnc2sc(SC)nc12,0,0,0,0,0
CC(=O)/C=C1/C(=O)Nc2ccccc21,-5,0,0,0,0
Cc1ccsc1/C=N/Nc1ncc(Cl)cc1Cl,0,10,0,0,0
c1cnc(Sc2ccc3nnnn3n2)nc1,0,0,0,0,0
Clc1ccc(SCCCCn2cncn2)cc1,0,0,0,0,0
O=C(O)c1ccccc1NC(=S)NC(=O)c1sc2ccccc2c1Cl,0,0,0,0,0
CNC[C@H](Cc1ccccc1)NC[C@@H](Cc1cccc2ccccc12)NCCc1ccc(C)cc1,0,0,173,0,0
COc1ccc(C)cc1N(C(=O)c1snc(C(N)=O)c1N)C(C(=O)NC1CCCCC1)c1ccc(C)o1 (stereo not drawn),-11,0,0,0,0
O=c1c2ccccc2nc(COc2ccccc2)n1/N=C/c1cc([N+](=O)[O-])ccc1O,0,27,0,0,0
CC1CCc2c(sc3ncnc(SCC(=O)Nc4ccc(C(=O)O)cc4)c23)C1 (stereo not drawn),-6,0,0,0,0
CCOc1cc(/C=C(\C#N)C(=O)Nc2cccc(C(=O)O)c2)cc(Br)c1OC(=O)c1ccc(OC)cc1,0,22,0,0,0
COC(=O)c1ccc(NS(=O)(=O)c2cc3c4c(c2)CCC(=O)N4CCC3)cc1,0,0,0,0,0
Cc1cc(N)n(-c2ccc(Oc3ccccc3)c(S(=O)(=O)O)c2)n1,0,0,0,0,0
